In ChEMBL document CHEMBL1777756, “Discovery of Novel Benzo[a]phenoxazine SSJ-183 as a Drug Candidate for Malaria” (ACS Med Chem Lett, 2010):
pIC50: −log10 of the molar value.

How the values were obtained:
[1] = tested on: L6; assay: Cytotoxicity against rat L6 cells; format: cell-based
Procedure, shortened: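 Cytotoxicity was tested against L-6 rat myoblasts, with IC50 determined. Values are the mean of two independent assays.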

[2] = Selectivity index, ratio of IC50 for rat L6 cells to IC50 for Plasmodium falciparum K1; format: toxicity, cell-based; conditions: read-out: Ratio IC50
Procedure, shortened: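 Selectivity index is IC50 against L-6 cells divided by IC50 against chloroquine/pyrimethamine-resistant P. falciparum K1. Each IC50 is the mean of two independent assays.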

[3] = tested on: Plasmodium berghei; assay: Antimalarial activity against Plasmodium berghei NK-65 infected in ICR mouse assessed as inhibition of parasitemia at 100 mg/kg, po administered as single dose on day 1 measured on day 4; format: functional
Procedure, shortened: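 Compound was formulated at 100 mg/kg in 5% glucose/10% ethanol or in 7% Tween 80/3% ethanol. The suspension was given as a single oral dose on day 1 to female ICR mice infected with P. berghei NK-65. Parasitemia was determined on day 4 after infection. Treated-group mean is expressed as percent difference from the control-group mean.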

[4] = tested on: Plasmodium berghei; assay: Antimalarial activity against Plasmodium berghei NK-65 infected in ICR mouse assessed as survival days at 100 mg/kg, po administered as single dose (reference value: 6 days); format: functional
Procedure, shortened: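 Female ICR mice infected with P. berghei NK-65 received a single oral dose of 100 mg/kg on day 1. The compound was given as a suspension in 5% glucose/10% ethanol or in 7% Tween 80/3% ethanol. Parasitemia was read on day 4 as percent reduction relative to untreated controls, and mean survival days were recorded.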

[5] = tested on: Plasmodium falciparum; assay: Antimalarial activity against chloroquine and pyrimethamine resistant Plasmodium falciparum K1; format: functional, organism-based
Procedure, shortened: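 IC50 was determined in vitro against the chloroquine- and pyrimethamine-resistant P. falciparum K1 strain. Values are the mean of two independent assays.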

SMILES	pIC50 [1]	selectivity ratio [2]	inhibition in vivo at 100 mg/kg [3] [%]	MSD [4] [days]	pIC50 [5]
CCCCN(CCCC)c1ccc2nc3c4ccccc4/c(=N/c4ccncc4)cc-3oc2c1.Cl.Cl	4.20	327	5.6	6.3	6.71
CCN(CC)c1ccc2nc3c4ccccc4/c(=N/c4cc[n+](C)cc4)cc-3oc2c1.[I-]	5.81	174	22	6.6	8.05
CCN(CC)c1ccc2nc3c4ccccc4/c(=N\c4ccc5ccccc5n4)cc-3oc2c1	4.17	2520	81	10.3	7.57
CCN(CC)c1ccc2nc3c4ccccc4/c(=N\c4ccccn4)cc-3oc2c1	4.80	1050	> 99.9	8.3	7.82
CCN(CC)c1ccc2nc3c4ccccc4/c(=N\c4ncc(Cl)cc4Cl)cc-3oc2c1	3.75	2860	14.7	6.3	7.20
CCN(CC)c1ccc2nc3c4ccccc4/c(=N/c4ccccc4)cc-3oc2c1.Cl	3.78	863	0	6.3	6.72
CCN(CC)c1ccc2nc3c4ccc(Br)cc4/c(=N/c4ccccn4)cc-3oc2c1	< 3.72	> 5010	12.7	6.3	7.42
CCN(CC)c1ccc2nc3c4ccccc4/c(=N/c4nc5ccc(OC)cc5s4)cc-3oc2c1	3.77	1490	11.4	6.3	6.95
CCN(CCNS(C)(=O)=O)c1cc(C)c2nc3c4ccccc4/c(=N/c4ccncc4)cc-3oc2c1.Cl.Cl	4.83	887	> 99.9	15.7	7.77
c1ccc2/c(=N/c3ccncc3)cc3oc4cc(N5CCOCC5)ccc4nc-3c2c1	4.01	3340	97.9	7.3	7.54
CCN(CC)c1ccc2nc3c4ccccc4/c(=N/c4cc[n+](Cc5ccccc5)cc4)cc-3oc2c1.[Cl-]	6.12	31	39	7.3	7.62
CCN(CC)CCCC(C)Nc1ccnc2cc(Cl)ccc12 (stereo not given) [CHLOROQUINE]			> 99.9	12.6	
CCN(CC)c1ccc2nc3c4ccccc4c(=O)cc-3oc2c1 [NILE RED]	4.18	76	15	6.3	6.06
CCN(CC)c1ccc2nc3c4ccccc4/c(=N/c4ccc(C)cc4)cc-3oc2c1.Cl	3.91	531	0	6.3	6.63
CCN(CC)c1ccc2nc3c4ccccc4/c(=N\c4ncccn4)cc-3oc2c1	4.87	2730	3.3	6.3	8.30
CCCN(CCC)c1ccc2nc3c4ccccc4/c(=N/c4ccncc4)cc-3oc2c1.Cl.Cl	4.17	1340	15.3	6.3	7.30
CCN(CC)c1ccc2nc3c4ccc(Br)cc4/c(=N/c4ccncc4)cc-3oc2c1	< 3.72	> 17300	14.2	6.6	7.96
CCN(CC)c1cc(C)c2nc3c4ccccc4/c(=N/c4ccncc4)cc-3oc2c1.Cl.Cl	4.06	481	99.7	13	6.74
CC[N+](CC)=c1ccc2nc3c(ccc4ccccc43)oc-2c1	5.42	6.3			6.22
CC[N+](CC)=c1ccc2nc3c(cc(N)c4ccccc43)oc-2c1.[Cl-] [NILE BLUE HYDROCHLORIDE]	4.37	2760	15	6.6	7.81
CN(C)c1ccc2nc3c4ccccc4/c(=N/c4ccncc4)cc-3oc2c1	3.78	20400	> 99.9	10	8.09
CCN(CC)c1ccc2nc3c4ccccc4/c(=N\c4cccnc4)cc-3oc2c1	3.93	5090	62.7	10	7.64
